# Experimental data from ChEMBL document CHEMBL5126577, “Discovery of honokiol thioethers containing 1,3,4-oxadiazole moieties as potential α-glucosidase and SARS-CoV-2 entry inhibitors” (Bioorg Med Chem, 2022).
# Tested on: SARS-CoV-2
# Assay: Antiviral activity against pseudovirus SARS-CoV-2 spike protein infected in HEK-293T cells overexpressing ACE2 assessed as inhibition on pseudovirus infection incubated for 52 hrs by luminescence based microplate reader analysis
# Assay type: functional, organism-based
# Conditions: Severe acute respiratory syndrome coronavirus 2, HEK-293T
# Method in brief: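 HEK-293T-ACE2h cells were pre-incubated with compound in DMEM for 2 h, then inoculated with luciferase-reporter spike pseudovirus plus 2-fold compound for about 2 h at 37 °C. The inoculum was replaced with fresh DMEM and cells were kept 48 h at 37 °C, then lysed. Luciferase luminescence was read, with virus-only cells set as 100%, and IC50 was computed.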
row,Compound,IC50 [µM]
1,C=CCc1cc(CSc2nnc(-c3ccccc3F)o2)c(O)c(-c2ccc(O)c(CC=C)c2)c1,> 100
2,C=CCc1cc(-c2cc(CC=C)c3oc(SCc4nnc(-c5cccc(Cl)c5)o4)nc3c2)c2oc(SCc3nnc(-c4cccc(Cl)c4)o3)nc2c1,> 100
3,C=CCc1cc(-c2cc(CC=C)c3oc(SCc4nnc(-c5ccccc5F)o4)nc3c2)c2oc(SCc3nnc(-c4ccccc4F)o3)nc2c1,> 100
4,C=CCc1cc(-c2cc(CC=C)c3oc(SCc4nnc(-c5ccccc5C)o4)nc3c2)c2oc(SCc3nnc(-c4ccccc4C)o3)nc2c1,> 100
5,C=CCc1cc(-c2cc(CC=C)c3oc(SCc4nnc(-c5ccc(C)cc5)o4)nc3c2)c2oc(SCc3nnc(-c4ccc(C)cc4)o3)nc2c1,> 100
6,C=CCc1cc(-c2cc(CC=C)c3oc(SCc4nnc(-c5cccc(F)c5)o4)nc3c2)c2oc(SCc3nnc(-c4cccc(F)c4)o3)nc2c1,> 100
7,C=CCc1cc(-c2cc(CC=C)c3oc(SCc4nnc(-c5ccc(Cl)cc5)o4)nc3c2)c2oc(SCc3nnc(-c4ccc(Cl)cc4)o3)nc2c1,> 100
8,C=CCc1cc(-c2cc(CC=C)c3oc(SCc4nnc(-c5ccc(Br)cc5)o4)nc3c2)c2oc(SCc3nnc(-c4ccc(Br)cc4)o3)nc2c1,> 100
9,C=CCc1cc(-c2cc(CC=C)c3oc(SCc4nnc(-c5cccc(OC)c5)o4)nc3c2)c2oc(SCc3nnc(-c4cccc(OC)c4)o3)nc2c1,> 100
10,C=CCc1cc(-c2cc(CC=C)c3oc(SCc4nnc(-c5ccccc5)o4)nc3c2)c2oc(SCc3nnc(-c4ccccc4)o3)nc2c1,> 100
11,C=CCc1cc(-c2cc(CC=C)c3oc(SCc4nnc(-c5ccc(F)cc5)o4)nc3c2)c2oc(SCc3nnc(-c4ccc(F)cc4)o3)nc2c1,> 100
12,C=CCc1cc(CSc2nnc(-c3cccnc3)o2)c(O)c(-c2ccc(O)c(CC=C)c2)c1,45.6
13,C=CCc1cc(-c2cc(CC=C)c3oc(SCc4nnc(-c5cccc(Br)c5)o4)nc3c2)c2oc(SCc3nnc(-c4cccc(Br)c4)o3)nc2c1,> 100
14,C=CCc1cc(-c2cc(CC=C)c3oc(SCc4nnc(-c5ccc(OC)cc5)o4)nc3c2)c2oc(SCc3nnc(-c4ccc(OC)cc4)o3)nc2c1,> 100
15,C=CCc1cc(-c2cc(CC=C)c3oc(SCc4nnc(-c5ccccc5OC)o4)nc3c2)c2oc(SCc3nnc(-c4ccccc4OC)o3)nc2c1,> 100
16,C=CCc1cc(-c2cc(CC=C)c3oc(SCc4nnc(-c5ccccc5Cl)o4)nc3c2)c2oc(SCc3nnc(-c4ccccc4Cl)o3)nc2c1,84.4
17,C=CCc1cc(-c2cc(CC=C)c3oc(SCc4nnc(-c5cccc(C)c5)o4)nc3c2)c2oc(SCc3nnc(-c4cccc(C)c4)o3)nc2c1,> 100
18,C=CCc1cc(CSc2nnc(-c3ccccc3Cl)o2)c(O)c(-c2ccc(O)c(CC=C)c2)c1,85.2
19,C=CCc1cc(CSc2nnc(-c3ccccc3)o2)c(O)c(-c2ccc(O)c(CC=C)c2)c1,17
20,C=CCc1cc(CSc2nnc(-c3ccccc3C)o2)c(O)c(-c2ccc(O)c(CC=C)c2)c1,> 100
21,C=CCc1cc(-c2cc(CC=C)c3oc(SCc4nnc(-c5ccccc5Br)o4)nc3c2)c2oc(SCc3nnc(-c4ccccc4Br)o3)nc2c1,> 100
22,C=CCc1ccc(O)c(-c2ccc(O)c(CC=C)c2)c1 [HONOKIOL],> 50
